Assay outcomes deposited in PubChem by several laboratories.
L major viab – inhibitors of Leishmania major promastigote growth | inhibition, % at 10 µM | AID 1063 | Leishmania major promastigotes, resazurin fluorescence viability | 200,000 compounds, 9% hits; in the data active = inhibition above about 50%;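 also: promastigotes grown with compound for 44 hours at 28 °C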
RAM inhibit – blocks the yeast RAM network; S. cerevisiae dse1pr::URA3 reporter, 5-FOA growth OD615, 2 d; analog-sensitive cbk1-as2 kinase mutant strain; inhibition, % at 50 µM; 190,000 compounds, 1.8% hits; AID 868;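 active = inhibition above a set limit, 3 SD over mean compound inhibition, cut at about 8.4% in these data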;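 also: 0% = DMSO-only wells with no growth and 100% = 10 µM 1-NA-PP1 full growth; inhibition rescues growth on 5-FOA so higher OD means more RAM inhibition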
WT yeast gro inh – growth inhibition of WT yeast, mitochondrial fusion screen. AID 1362. inhibition, % at 10 µM. mitochondrial fusion phenotypic screen, WT strain. 190,000 compounds, 2.1% hits; in the data active = inhibition above about 58%; tested in S. cerevisiae
ABCB1 block – blocks JC-1 efflux by human ABCB1 transporter; P08183; CCRF-Adr cells, flow cytometry; inhibition, % at 6.6 µM; 190,000 compounds, 0.067% hits; AID 1326; in the data active = inhibition above about 40%;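 also: 0% = vehicle and 100% = reference inhibitor; higher value means more JC-1 retained so stronger ABCB1 efflux block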
ABCG2 inh – inhibitors of human ABCG2 transporter, ABCB1 counter-screen; 190,000 compounds, 0.1% hits; inhibition, % at 6.6 µM; Q9UNQ0; IgMXP3 cells, JC-1 efflux, flow cytometry;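 active = inhibition above 80%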;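 also: 0% = DMSO and 100% = nicardipine control wells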
Target sequence (Q9UNQ0 whole entry, looked up): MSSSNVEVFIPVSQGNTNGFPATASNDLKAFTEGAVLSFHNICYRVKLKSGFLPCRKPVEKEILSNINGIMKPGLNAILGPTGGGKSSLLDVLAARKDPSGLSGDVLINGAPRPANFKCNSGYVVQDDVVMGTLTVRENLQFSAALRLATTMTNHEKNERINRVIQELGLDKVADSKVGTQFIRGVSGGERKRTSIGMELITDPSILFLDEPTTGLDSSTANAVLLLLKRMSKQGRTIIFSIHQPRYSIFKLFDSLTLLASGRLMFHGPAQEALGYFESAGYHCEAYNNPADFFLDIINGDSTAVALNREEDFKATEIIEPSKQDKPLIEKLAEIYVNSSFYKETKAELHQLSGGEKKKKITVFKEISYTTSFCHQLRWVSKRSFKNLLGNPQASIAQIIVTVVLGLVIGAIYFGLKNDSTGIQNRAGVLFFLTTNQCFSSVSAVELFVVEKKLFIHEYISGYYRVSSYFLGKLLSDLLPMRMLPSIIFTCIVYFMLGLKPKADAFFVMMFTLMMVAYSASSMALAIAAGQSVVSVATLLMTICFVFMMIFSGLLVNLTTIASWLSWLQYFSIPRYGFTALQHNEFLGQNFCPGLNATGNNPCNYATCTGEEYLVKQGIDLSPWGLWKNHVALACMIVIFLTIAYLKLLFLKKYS
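Test system: IgMXP3 (ABCG2) plus far-red-tagged CCRF-Adr (ABCB1) cells / Amount: 3 million cells/mL in well / Reagent: JC-1 transporter substrate / Timing: 10 min compound exposure, 25 °C / Signal: flow cytometry, 530 nm JC-1 signal / Read-out: percent efflux inhibition, scaled nicardipine 100% to DMSO 0% / Benchmarks: nicardipine as high control, DMSO as low control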
* hit, by the source's call; . = no result shown. This is a sample that favours compounds with a hit; in the whole collection about 12% have one here.

SMILES	L major viab	RAM inhibit	WT yeast gro inh	ABCB1 block	ABCG2 inh
CCOc1ccc(-c2nc(-c3cccnc3)no2)cc1OCC	80.5*	1.9	6.4	0.8	7.4
CS(=O)(=O)c1cnc(-c2cccnc2)nc1N	-2.6	1.1	-4.9	-0.3	2.0
N#CC(Cc1ccc(OC(F)F)cc1)c1nc2ccccc2[nH]1 (stereo not given)	-0.6	1.2	12.6	0.3	8.9
Cc1ccc(OCc2cn3cccnc3n2)cc1	-6.1	5.6	9.1	-0.1	1.2
CCc1ccc(/C=C/C(=O)C2C(=O)c3ccccc3C2=O)cc1	0.7	9.1*	7.4	-0.1	-0.6
CCOC(=O)N1CCC(=NNC(=O)COc2ccc(OC)cc2)CC1	-7.1	-0.7	-1.6	0.3	-1.3
CCN(CC)C(=O)C1CCCN(c2ccc([N+](=O)[O-])cc2/C=N/NC(=O)c2ccc([N+](=O)[O-])cc2)C1 (stereo not given)	52.9*	1.4	-5.8	1.8	14.7
Cc1cc(=O)[nH]c(SCC(=O)Nc2ccc(F)cc2)c1C#N	-7.3	1.1	-10.1	-0.2	0.5
O=C(C1CCN(Cc2nc(Cc3cccc(F)c3)no2)CC1)N1CCOCC1	-7.0	3.1	-5.7	0.3	0.5
Cc1nn(-c2ccccn2)c2c1C(c1c(F)cccc1Cl)C1=C(N2)c2ccccc2C1=O (stereo not given)	32.7	6.8	0.7	-0.4	-4.3
CCCS(=O)(=O)N1CCN(CC2CC3C=CC2C3)CC1 (stereo not given)	88.1*	2.0	0.9	-0.4	-0.5
CCOCCCN(Cc1ccco1)C(=O)c1cc2c(=O)[nH]c3ccc(C)cc3c2s1	72.9*	3.7	6.0	2.1	2.5
CCn1c(=O)c([N+](=O)[O-])c(NCCN(C)C)c2ccccc21	-3.0	0.5	15.1	-0.6	0.6
COc1ccc(/C=N/Nc2nc(NCc3ccco3)nc(Nc3ccc(OC)cc3)n2)cc1	77.2*	2.8	28.0	-0.8	-1.4
O=C(CCNc1ccc(Cc2ccncc2)cc1)c1ccc([N+](=O)[O-])cc1	100.7*	-1.7	18.1	1.3	1.1
Cc1cc(C)c2nc(NNC(=O)c3ccc(S(=O)(=O)N4CCCCC4)cc3)sc2c1	89.1*	2.9	4.2	-0.5	-5.5
CCOC(=O)c1nc(NCc2ccccc2F)c2ccccc2n1	49.9	0.9	-21.1	0.8	5.8
CCOC(=O)C1CCN(CC(O)COc2ccc(C(C)(C)CC)cc2)CC1 (stereo not given)	96.9*	1.5	2.2	1.9	4.9
O=C(/C=C/c1ccc(Cl)cc1Cl)Nc1cccc(S(=O)(=O)NC2=NCCCCC2)c1	51.5*	6.7	6.8	-0.3	-1.4
Cc1ccc(Nc2nc(CSc3nnc(-c4cccnc4)n3-c3ccccc3C)cs2)cc1	97.0*	4.3	31.6	3.1	0.0
O=C(c1ccc(NC(=S)Nc2ccc(Cl)c(Cl)c2)cc1)N1CCCC1	-4.7	0.5	80.5*	-0.9	-2.4
COC(=O)c1c(C)[nH]c(C(=O)CSc2ccc(Cl)cc2)c1C	5.3	3.6	-16.3	1.0	12.0
O=C(O)c1ccc(S(=O)(=O)c2ccc(Sc3ccc(C(=O)O)c(C(=O)O)c3)cc2)cc1	-11.2	3.7	-5.1	1.1	7.6
O=C(Cc1ccc(Br)c2ccccc12)N/N=C/c1ccccn1	35.6	-0.8	56.6	1.8	24.1
O=C(NCC(c1ccco1)N1CCN(c2ccccc2)CC1)c1ccc2c(c1)OCO2 (stereo not given)	23.4	-0.1	10.8	2.8	26.7
SMILES	L major viab	RAM inhibit	WT yeast gro inh	ABCB1 block	ABCG2 inh
COc1ccc(-c2csc(NC(=O)c3ccccc3NS(=O)(=O)c3ccc(F)c(F)c3)n2)cc1	48.6	8.4	87.3*	-0.1	3.2
CCCc1cc(=O)[nH]c(SCCCCN2C(=O)c3ccccc3C2=O)n1	0.3	4.3	-8.3	2.2	17.3
Cc1ccc(C(C)C)c(OCC(O)CN2CC(C)OC(C)C2)c1 (stereo not given)	95.5*	1.5	6.5	0.8	1.5
CC(C)(C)C1C/C(=C/c2ccccn2)C(=O)/C(=C/c2ccccn2)C1 (stereo not given)	100.6*	0.0	68.9*	0.7	3.1
CC(C)(c1ccccc1)c1ccc(OCCCNCCO)cc1	100.4*	-0.2	91.8*	1.1	3.8
O=C1CC(SC(=Nc2ccccc2)Nc2ccccc2)C(=O)N1c1cccc(Cl)c1 (stereo not given)	61.0*	3.5	-10.7	0.7	7.0
COc1ccc(S(=O)(=O)N2CCC[C@H]2C(=O)NC2=NCCS2)cc1	-2.9	-0.4	65.6*	0.4	0.4
CCOc1ccc(S(=O)(=O)NCCC2=CCCCC2)c2ccccc12	28.1	11.1*	1.0	0.8	2.6
Cc1ccc(NC(=O)COC(=O)CC2CCCC2)cc1Cl	-5.1	1.1	12.4	1.0	3.4
COc1ccc(S(=O)(=O)NCc2ccc(F)cc2)cc1OC	-1.4	-0.7	0.7	0.0	-1.3
COc1cc(Cl)cc(C2NC(=S)NC(c3ccccc3)=C2C(C)=O)c1OCC(=O)O (stereo not given)	-8.4	-0.5	-4.8	-0.5	-0.8
COC(=O)c1ccc(NC(=O)C2CCCN2S(=O)(=O)c2ccc(C)cc2)cc1 (stereo not given)	11.3	0.1	-8.0	0.9	2.7
Cc1cccc(Oc2sc(C(=O)c3ccccc3)c(N)c2C#N)c1	19.1	5.9	7.9	0.5	1.8
O=[N+]([O-])/C=C/c1cn(Cc2ccc(F)cc2)c2ccccc12	98.8*	5.8	.	-0.3	0.0
COc1ccc(CC2(CO)CCN(S(=O)(=O)c3sccc3C)CC2)cc1	8.5	-1.4	2.6	0.2	0.1
CCCCNC(=S)N1CCn2cccc2C1c1ccc(F)cc1 (stereo not given)	51.9*	2.7	61.5*	-0.2	-0.8
O=C(NCCSCc1ccccc1)c1ccc(F)cc1	-2.6	2.1	2.2	0.8	9.4
CCCN1CCC(N2CCCC(C(=O)O)C2)CC1 (stereo not given)	1.9	-0.5	5.4	-0.7	16.4
Nc1ccc2c(c1)OC1(CCCCC1)O2	-0.4	-1.1	0.8	0.2	0.3
CCOC(=O)c1c(C)n(O)c2ccc(Cl)cc2c1=O	-7.7	2.6	-21.9	-1.0	5.5
c1ccc(COc2cccc(CN3CCN(c4ccccn4)CC3)c2)cc1	78.8*	1.1	9.3	0.5	4.2
COc1ccc(Cl)cc1NC(=S)Nc1ccccc1C	7.8	-0.1	-29.9	-0.2	0.3
Cc1ccc2nc(-c3ccco3)c(Nc3ccccc3)n2c1	3.8	-0.1	7.9	0.6	3.0
Cc1ccc(-c2csc(NC(=O)C3CCN(S(=O)(=O)c4cccs4)CC3)n2)cc1	76.0*	2.7	3.5	-1.7	-3.0
Cc1ccc(Cn2nnnc2CN2CCC(NC(=O)C(C)(C)C)CC2)cc1	24.5	-0.1	-10.3	0.7	1.0
CCCCOc1ccc(Br)cc1CSC(=N)N	98.6*	1.6	6.2	1.3	7.4
CCN1CCN(c2cc(C)c3cc(NC(=S)N4CC(C)CC(C)C4)ccc3n2)CC1 (stereo not given)	99.9*	0.9	24.3	0.2	0.2
